Data: ChEMBL document CHEMBL5154645, “Potent Anti-SARS-CoV-2 Activity by the Natural Product Gallinamide A and Analogues via Inhibition of Cathepsin L” (J Med Chem, 2022)
The source made the active and inactive calls. The rule behind the calls is not given here.

Legend:
Cathepsin S = Cathepsin S (Homo sapiens, UniProt P25774); test: Inhibition of human recombinant Cathepsin S assessed remaining activity using Z-FR-AMC as substrate incubated for 30 mins by fluorometric assay
Method in brief: (§1)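 Recombinant human cathepsins: L, B, V and K at 1.11 nM, S at 4.44 nM. Each was preincubated 30 min at 25 °C with 3333 to 0.006 nM compound. Z-FR-AMC was added at 40 μM final. AMC release rate over 0–30 min was compared with DMSO (ex/em 360/460). IC50 from four technical replicates.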

Cathepsin K = biological target: T1, Cathepsin K (Homo sapiens, UniProt P43235); test: Inhibition of human recombinant Cathepsin K assessed remaining activity using Z-FR-AMC as substrate incubated for 30 mins by fluorometric assay; method in brief: as §1
T1 sequence (P43235 whole entry): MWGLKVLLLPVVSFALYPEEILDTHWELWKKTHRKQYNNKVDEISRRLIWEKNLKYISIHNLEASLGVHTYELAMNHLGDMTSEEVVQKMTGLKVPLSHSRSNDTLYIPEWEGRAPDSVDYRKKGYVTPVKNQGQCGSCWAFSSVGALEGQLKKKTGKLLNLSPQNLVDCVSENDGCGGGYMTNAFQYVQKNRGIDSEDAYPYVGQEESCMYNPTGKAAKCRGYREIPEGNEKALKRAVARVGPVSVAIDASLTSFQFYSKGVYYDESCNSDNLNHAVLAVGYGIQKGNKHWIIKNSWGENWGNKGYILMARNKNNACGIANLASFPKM

Cathepsin B [1] = biological target: T2, Cathepsin B (Homo sapiens, UniProt P07858); test: Inhibition of human recombinant Cathepsin B assessed remaining activity using Z-FR-AMC as substrate incubated for 30 mins by fluorometric assay; method in brief: as §1
Cathepsin B [2] = biological target: T2, Cathepsin B; test: Inhibition of human recombinant Cathepsin B assessed as Kinact using Z-FR-AMC as substrate inubated for 30 mins by fluorometric assay
Procathepsin L [3] = biological target: T3, Procathepsin L (Homo sapiens, UniProt P07711); test: Inhibition of human recombinant Cathepsin L assessed as Kinact using Z-FR-AMC as substrate inubated for 30 mins by fluorometric assay
Method in brief: (§2)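 Human CatL, human CatB or mouse CatL at 1 nM, at 25 °C in pH 5.5 Na acetate/DTT/EDTA/NaCl buffer. Reactions held 40 μM Z-FR-AMC and 555.56 to 0.01 nM compound, in quadruplicate. Product formation was measured at 6 min intervals for 1 h and normalized to DMSO wells. kobs came from inactivation curves. kinact and KIapp were obtained by nonlinear regression of kobs = kinact[I]/(KIapp + [I]); their ratio was then calculated.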
Target sequence in this assay (P07711 114-333 limits assumed): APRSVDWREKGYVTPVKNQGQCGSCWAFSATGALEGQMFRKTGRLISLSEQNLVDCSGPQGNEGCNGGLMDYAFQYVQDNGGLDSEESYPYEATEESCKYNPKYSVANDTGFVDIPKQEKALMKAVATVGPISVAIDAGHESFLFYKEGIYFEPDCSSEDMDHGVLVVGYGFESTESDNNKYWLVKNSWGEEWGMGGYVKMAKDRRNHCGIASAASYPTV

SARS-CoV-2 [4] = test: Antiviral activity against SARS-CoV-2 infected in African green monkey Vero E6 cells assessed as inhibition of viral infection pre incubated for 30 minutes followed by viral infection and measured after 72 hrs by Nucblue dye based fluorometric analysis; assay type: functional, organism-based; conditions: Severe acute respiratory syndrome coronavirus 2, Vero C1008
Procathepsin L [5] = biological target: T3, Procathepsin L; test: Inhibition of human recombinant Cathepsin L assessed as Apparent inhibition constant using Z-FR-AMC as substrate […] by fluorometric assay; conditions: read-out: Ki(app)
Target sequence in this assay (P07711 whole entry): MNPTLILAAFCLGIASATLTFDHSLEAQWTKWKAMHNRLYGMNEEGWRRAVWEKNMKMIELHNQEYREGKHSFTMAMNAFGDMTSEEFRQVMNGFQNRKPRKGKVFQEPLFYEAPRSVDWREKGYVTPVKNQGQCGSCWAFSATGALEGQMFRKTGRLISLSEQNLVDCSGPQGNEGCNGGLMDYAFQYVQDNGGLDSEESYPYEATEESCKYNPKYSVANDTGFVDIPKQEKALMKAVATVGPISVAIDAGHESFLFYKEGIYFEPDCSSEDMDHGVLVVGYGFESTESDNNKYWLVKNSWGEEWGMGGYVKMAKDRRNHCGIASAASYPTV

Cathepsin L2 = biological target: T4, Cathepsin L2 (Homo sapiens, UniProt O60911); test: Inhibition of human recombinant Cathepsin V assessed remaining activity using Z-FR-AMC as substrate incubated for 30 mins by fluorometric assay; method in brief: as §1
T4 sequence (O60911 whole entry): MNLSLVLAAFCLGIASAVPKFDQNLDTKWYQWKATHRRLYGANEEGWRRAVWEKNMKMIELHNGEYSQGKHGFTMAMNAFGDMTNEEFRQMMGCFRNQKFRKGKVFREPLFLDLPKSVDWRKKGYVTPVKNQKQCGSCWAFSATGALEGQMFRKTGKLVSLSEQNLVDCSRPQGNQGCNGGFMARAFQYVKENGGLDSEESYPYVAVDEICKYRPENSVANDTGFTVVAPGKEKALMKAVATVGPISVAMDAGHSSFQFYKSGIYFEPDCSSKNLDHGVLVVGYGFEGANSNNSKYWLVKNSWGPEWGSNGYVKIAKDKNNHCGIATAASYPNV

Procathepsin L [6] = biological target: T5, Procathepsin L (Mus musculus, UniProt P06797); test: Inhibition of mouse Cathepsin L assessed as Apparent inhibition constant using Z-FR-AMC as substrate inubated for 30 mins by fluorometric assay; conditions: read-out: Ki(app); method in brief: as §2
T5 sequence (P06797 whole entry): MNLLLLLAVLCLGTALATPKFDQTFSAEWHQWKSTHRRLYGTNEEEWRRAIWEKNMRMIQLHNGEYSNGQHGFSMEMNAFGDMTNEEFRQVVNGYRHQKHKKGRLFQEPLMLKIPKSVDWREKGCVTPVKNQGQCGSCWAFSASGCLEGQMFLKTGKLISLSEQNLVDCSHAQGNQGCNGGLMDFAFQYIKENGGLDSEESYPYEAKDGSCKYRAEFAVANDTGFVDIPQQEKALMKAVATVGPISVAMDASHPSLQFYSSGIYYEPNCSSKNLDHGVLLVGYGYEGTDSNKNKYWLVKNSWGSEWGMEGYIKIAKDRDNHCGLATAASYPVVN

Procathepsin L [7] = biological target: T3, Procathepsin L; test: Inhibition of human recombinant Cathepsin L assessed as ratio of Kinact/Kiapp using Z-FR-AMC as substrate inubated for 30 mins by fluorometric assay
Target sequence in this assay (P07711 114-333 limits assumed): as the sequence (P07711 114-333 limits assumed) above

Cathepsin B [8] = biological target: T2, Cathepsin B; test: Inhibition of human recombinant Cathepsin B assessed as Apparent inhibition constant using Z-FR-AMC as substrate inubated for 30 mins by fluorometric assay; conditions: read-out: Ki(app); method in brief: as §2
[9] = biological target: T6, Procathepsin L (Mus musculus) (UniProt P06797); test: Inhibition of mouse Cathepsin L assessed as Kinact using Z-FR-AMC as substrate inubated for 30 mins by fluorometric assay; method in brief: as §2
T6 sequence (whole entry): T5 sequence (P06797 whole entry)

Vero C1008 = test: Cytotoxicity against cells African green monkey Vero E6 cells incubated for 24 to 72 hrs by alamar blue assay; assay type: toxicity, cell-based; conditions: chlorocebus sabaeus, time 24-72 hrs
Method in brief: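 VeroE6 cells in DMEM with 10% FCS were seeded at 5 × 10^4 per well. After adherence, cells were given varying compound concentrations for 24 or 72 h at 37 °C, 5% CO2. Alamar Blue HS was added for a further 2–4 h. Viability was read as fluorescence at ex/em 560/590 nm.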

Cathepsin B [10] = biological target: T2, Cathepsin B; test: Inhibition of human recombinant Cathepsin B assessed as ratio of Kinact/Kiapp using Z-FR-AMC as substrate inubated for 30 mins by fluorometric assay; method in brief: as §2
[11] = biological target: T6, Procathepsin L (Mus musculus); test: Inhibition of mouse Cathepsin L assessed as ratio of Kinact/Kiapp using Z-FR-AMC as substrate inubated for 30 mins by fluorometric assay; method in brief: as §2
SARS-CoV-2 [12] = test: Antiviral activity against SARS-CoV-2 infected in human MRC5 cells expressing ACE2/TMPRSS2 assessed as inhibition of viral entry at 32 uM; assay type: functional, organism-based; conditions: Severe acute respiratory syndrome coronavirus 2

Sequence of Cathepsin S (P25774 whole entry): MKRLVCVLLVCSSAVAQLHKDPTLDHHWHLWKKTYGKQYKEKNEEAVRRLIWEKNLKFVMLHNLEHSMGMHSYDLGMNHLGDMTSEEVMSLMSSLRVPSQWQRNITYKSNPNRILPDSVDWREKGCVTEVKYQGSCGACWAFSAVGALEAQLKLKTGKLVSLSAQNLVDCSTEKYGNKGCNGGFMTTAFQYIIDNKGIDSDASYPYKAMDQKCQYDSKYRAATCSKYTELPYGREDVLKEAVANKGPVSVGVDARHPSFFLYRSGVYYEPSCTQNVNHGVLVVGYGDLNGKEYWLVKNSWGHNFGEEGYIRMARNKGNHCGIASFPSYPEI

Compound	IC50 (Cathepsin S)	IC50 (Cathepsin K)	IC50 (Cathepsin B [1])	Kinact (Cathepsin B [2])	Kinact (Procathepsin L [3])	EC50 (SARS-CoV-2 [4])	Ki (Procathepsin L [5])	IC50 (Cathepsin L2)	Ki (Procathepsin L [6])	Ratio (Procathepsin L [7])	Ki (Cathepsin B [8])	Kinact [9]	CC50 (Vero C1008)	Ratio (Cathepsin B [10])	Ratio [11]	Activity (SARS-CoV-2 [12])
COC1=CC(=O)N(C(=O)/C=C/[C@H](C)NC(=O)[C@H](CC(C)C)NC(=O)[C@H](CC2CCCCC2)NC(=O)C2CCN(C)CC2)[C@H]1Cc1c[nH]c2ccccc12	0.304 nM	0.623 nM	0.278 nM	2.09 10^-2/s	3.47 10^-3/s	6070 nM	18 nM	20.6 nM	29.3 nM	1.93 10^5/s/M	861 nM	8.56 10^-3/s	> 100000 nM	2.43 10^4/s/M	2.92 10^5/s/M	
COC1=CC(=O)N(C(=O)/C=C/[C@H](C)NC(=O)[C@H](CCc2ccccc2)NC(=O)[C@H](CC2CCCCC2)NC(=O)[C@H](C(C)C)N(C)C)[C@H]1Cc1c[nH]c2ccccc12	60.3 nM	219 nM	47.6 nM	3.35 10^-3/s	5.87 10^-3/s	168 nM		186 nM	16.5 nM	1.89 10^5/s/M	347 nM	2.24 10^-3/s	> 100000 nM	9.65 10^3/s/M	1.36 10^5/s/M	Active
COC1=CC(=O)N(C(=O)/C=C/[C@H](C)NC(=O)[C@H](CC(C)C)NC(=O)[C@H](CC(C)C)NC(=O)C2CCN(C)CC2)[C@H]1Cc1c[nH]c2ccccc12	0.0149 nM	17.9 nM	0.416 nM	1.7 10^-2/s	8.34 10^-3/s	> 5000 nM		63.2 nM	3.95 nM	2.9 10^5/s/M	854 nM	3.19 10^-3/s	> 100000 nM	1.99 10^4/s/M	8.06 10^5/s/M	
